From ChEMBL document CHEMBL4002590, “Design and Synthesis of a Pan-Janus Kinase Inhibitor Clinical Candidate (PF-06263276) Suitable for Inhaled and Topical Delivery for the Treatment of Inflammatory Diseases of the Lungs and Skin” (J Med Chem, 2017)
≈ marks a conversion by molar mass, not a printed value. Calls of active or inactive are those of the source. The calls are words filed in the database; no cut-off is given here.

Legend:
[1] = molecular target: Non-receptor tyrosine-protein kinase TYK2 (Homo sapiens, UniProt P29597); assay: Inhibition of Tyk2 (unknown origin) using peptide substrate preincubated for 60 mins followed by substrate addition and measured after 60 mins by microfluidic assay
Summary of the method: (§1)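 Caliper microfluidic assay of peptide-substrate phosphorylation by the relevant JAK enzyme, run at 1 mM ATP; IC50 values are geometric means of at least three determinations.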

Liver = assay: Metabolic stability in human liver microsomes assessed per mg protein; type: ADME, microsome
Summary of the method: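 Metabolic stability measured as turnover in human liver microsomes.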

[2] = molecular target: T1, Tyrosine-protein kinase JAK2 (Homo sapiens, UniProt O60674); assay: Inhibition of GST tagged human recombinant JAK2 catalytic domain expressed in baculovirus using peptide substrate preincubated for 60 mins followed by substrate addition and measured after 60 mins by microfluidic assay; summary of the method: as §1
[3] = Thermodynamic solubility of the compound in pH 7.4 water buffer using crystalline solid sample; type: physicochemical; conditions: read-out: Therm_solubility
Summary of the method: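 Thermodynamic solubility measured from crystalline solid in water buffered at pH 7.4.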

[4] = Chemical stability in pH 8 solution at 40 degC after 1 to 2 days; type: physicochemical; conditions: buffer
Summary of the method: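 Hydrolytic stability followed over 1–2 days at pH 8.0 and 40 °C; percent degradation recorded.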

[5] = Drug metabolism in human liver microsomes assessed as UGT-mediated compound glucuronidation per mg protein in presence of microsomal activator Brij58 and cofactor UDPGA; type: ADME
Summary of the method: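 Human liver microsomes supplemented with the activator Brij58 and cofactor UDPGA, NADPH omitted, to measure phase II glucuronidation turnover.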

[6] = molecular target: T1, Tyrosine-protein kinase JAK2; assay: Inhibition of JAK2 homodimer in human whole blood assessed as inhibition of GM-CSF induced STAT5 phosphorylation preincubated for 45 mins followed by GM-CSF addition and measured after 20 mins by flow cytometric analysis
[7] = Lipophilicity, logD of the compound by shake flask method; type: physicochemical; conditions: octanol/water
Summary of the method: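 log D measured by the shake flask method.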

Rattus norvegicus [8] = assay: Unbound clearance in rat at 0.5 mg/kg, iv; type: ADME, organism-based; conditions: in vivo
[9] = Volume of distribution at steady state in rat at 0.5 mg/kg, iv; type: ADME, organism-based; conditions: in vivo, read-out: Vdss
[10] = Terminal half life in iv dosed rat at 0.5 mg/kg; type: ADME, organism-based; conditions: in vivo, read-out: beta t1/2 (converted)
Canis familiaris [11] = assay: Intrinsic clearance in dog at 0.1 mg/kg, iv administered as 30 mins infusion; type: ADME, organism-based, Canis lupus familiaris; conditions: in vivo, 0.5 h
Canis familiaris [12] = assay: Unbound clearance in dog at 0.1 mg/kg, iv administered as 30 mins infusion; type: ADME, organism-based, Canis lupus familiaris; conditions: in vivo, 0.5 h
[13] = Volume of distribution at steady state in dog at 0.1 mg/kg, iv administered as 30 mins infusion; type: ADME, organism-based, Canis lupus familiaris; conditions: in vivo, read-out: Vdss
[14] = Terminal half life in dog at 0.1 mg/kg, iv administered as 30 mins infusion; type: ADME, organism-based, Canis lupus familiaris; conditions: in vivo, read-out: beta t1/2 (converted)
[15] = Oral bioavailability in rat at 1 mg/kg; type: ADME, organism-based; conditions: in vivo
Mus musculus [16] = assay: In vivo inhibition of JAK1/JAK2 in […] dosed Balb/c mouse assessed as inhibition of IL-6 induced STAT3 phosphorylation in lungs pretreated for 15 mins followed by IL-6 stimulation measured after 30 mins by ELISA; type: functional
Summary of the method: (§2)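 Intratracheal dosing in mouse, then IL-6 given i.t.; phosphorylated STAT3 quantified in lung. Percent inhibition ± 95% CI from the difference in geometric means between vehicle/IL-6 and vehicle/saline groups; N = 6.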

Mus musculus [17] = assay: In vivo inhibition of JAK1/JAK2 in Balb/c mouse assessed as inhibition of IL-6 induced STAT3 phosphorylation in lungs at 10 ug, it pretreated for 15 mins followed by IL-6 stimulation measured after 30 mins by ELISA relative to control; type: functional; summary of the method: as §2
Mus musculus [18] = assay: In vivo inhibition of JAK2 homodimer in Balb/c mouse assessed as inhibition of GM-CSF induced STAT5 phosphorylation in blood at 10 ug, it for 12 consecutive days; type: functional, organism-based
Summary of the method: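 After i.t. dosing in mouse, GM-CSF-induced phosphorylated STAT5 measured in blood; percent inhibition ± 95% CI from geometric means versus vehicle groups; N = 3.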

[19] = molecular target: Tyrosine-protein kinase ABL1 (Homo sapiens) (UniProt P00519); assay: Inhibition of recombinant human Abl kinase expressed in insect cells at 10 uM using Ulight-TK peptide substrate after 30 mins by LANCE method
Summary of the method: (§3)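 Single-point screen at 10 μM within a broad panel of radioligand binding and enzyme inhibition assays covering receptors, transporters, enzymes and ion channels.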

[20] = molecular target: Alpha-2B adrenergic receptor (Homo sapiens) (UniProt P18089); assay: Antagonist activity at recombinant human alpha 2B adrenergic receptor expressed in HEK293 cells assessed as inhibition of dexmedetomidine-induced cAMP accumulation at 10 uM after 30 mins by HTRF method; type: functional, cell-based
[21] = molecular target: Vascular endothelial growth factor receptor 2 (Homo sapiens) (UniProt P35968); assay: Inhibition of recombinant human KDR kinase expressed in insect Sf21 cells at 10 uM using Ulight-CAGAGAIETDKEYYTVKD as substrate after 60 mins by LANCE assay; summary of the method: as §3
[22] = molecular target: Aurora kinase A (Homo sapiens) (UniProt O14965); assay: Inhibition of recombinant human AurA/Aur 2 kinase expressed in insect Sf21 cells at 10 uM using Ulight-RRRSLLE substrate after 15 mins by LANCE assay; summary of the method: as §3
Mus musculus [23] = assay: Effect on nerve activation in mouse up to 2 mg inhalation administered as micelle vehicle to delta fiber sensory nerve preparation; conditions: in vivo, inhaled_or_intranasal
Summary of the method: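 Mouse A delta fiber sensory nerve preparation given up to 2 mg in 400 μL of micelle vehicle; nerve activation recorded.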

Canis familiaris [24] = assay: Toxicity in iv dosed dog for 7 days; type: organism-based, Canis lupus familiaris; conditions: in vivo, 168 h
Summary of the method: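 Exploratory 7-day intravenous toxicology studies in rat and dog; margins expressed over total plasma AUC relative to projected exposure at a 200 μg human lung dose.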

Rattus norvegicus [25] = assay: Genotoxicity in iv dosed rat after 7 days by peripheral blood micronucleus assay; type: toxicity, organism-based; conditions: in vivo, 168 h
[26] = Chemical stability in pH 8 solution at 40 degC up to 6 weeks; type: physicochemical; conditions: buffer, pH 8, 1008 h
[27] = Chemical stability at room temperature up to 6 weeks; type: physicochemical; conditions: 1008 h
Summary of the method: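 Crystalline solid stored at room temperature and at 40 °C/75% relative humidity for up to 6 weeks; chemical stability assessed.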

[28] = Chemical stability in lactose using micronized sample up to 4 weeks; type: physicochemical; conditions: 672 h
Summary of the method: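 Jet-milled (micronized, ~2 μm) material blended with lactose and monitored for chemical and physical stability for up to 4 weeks.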

Rattus norvegicus [29] = species on record: Rattus norvegicus; assay: Displacement of [3H]batrachotoxinin from rat cerebral cortex sodium channel site-2 at 10 uM after 60 mins by scintillation counting method relative to control; summary of the method: as §3
JAK1/TYK2 (Homo sapiens) = JAK1/TYK2 (Homo sapiens) (UniProt P23458+P29597)
JAK3/JAK1 (Homo sapiens) = JAK3/JAK1 (Homo sapiens) (UniProt P52333+P23458)
[30] = molecular target: T1, Tyrosine-protein kinase JAK2

T1 sequence (O60674 whole entry, the tested form may be a part): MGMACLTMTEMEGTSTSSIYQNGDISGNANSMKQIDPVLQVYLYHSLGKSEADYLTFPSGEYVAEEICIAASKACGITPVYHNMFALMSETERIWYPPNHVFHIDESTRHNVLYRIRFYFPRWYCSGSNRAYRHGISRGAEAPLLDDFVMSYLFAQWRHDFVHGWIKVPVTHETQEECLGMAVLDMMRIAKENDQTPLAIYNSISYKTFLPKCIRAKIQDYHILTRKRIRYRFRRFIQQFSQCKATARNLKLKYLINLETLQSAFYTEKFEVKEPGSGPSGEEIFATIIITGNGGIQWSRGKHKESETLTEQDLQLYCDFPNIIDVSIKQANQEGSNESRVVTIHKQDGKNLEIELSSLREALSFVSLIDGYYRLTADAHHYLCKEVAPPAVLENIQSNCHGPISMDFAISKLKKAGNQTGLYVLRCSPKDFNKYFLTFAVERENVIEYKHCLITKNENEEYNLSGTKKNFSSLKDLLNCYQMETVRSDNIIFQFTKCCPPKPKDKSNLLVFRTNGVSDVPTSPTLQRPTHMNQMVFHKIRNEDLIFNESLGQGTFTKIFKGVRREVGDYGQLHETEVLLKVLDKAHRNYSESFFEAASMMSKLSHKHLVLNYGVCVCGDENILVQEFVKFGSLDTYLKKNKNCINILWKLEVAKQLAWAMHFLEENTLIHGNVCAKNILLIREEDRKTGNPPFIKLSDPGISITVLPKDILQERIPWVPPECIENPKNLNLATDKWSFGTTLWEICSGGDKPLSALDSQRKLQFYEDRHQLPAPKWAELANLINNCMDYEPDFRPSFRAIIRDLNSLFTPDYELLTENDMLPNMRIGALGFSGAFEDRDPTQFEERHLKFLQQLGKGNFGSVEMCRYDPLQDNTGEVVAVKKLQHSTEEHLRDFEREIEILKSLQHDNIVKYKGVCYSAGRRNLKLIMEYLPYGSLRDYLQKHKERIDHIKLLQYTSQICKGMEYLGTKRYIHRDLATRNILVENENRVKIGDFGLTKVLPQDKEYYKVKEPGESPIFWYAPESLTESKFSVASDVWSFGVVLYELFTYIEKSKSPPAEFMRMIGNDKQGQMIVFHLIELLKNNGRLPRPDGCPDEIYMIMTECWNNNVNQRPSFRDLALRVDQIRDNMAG
Chain of Non-receptor tyrosine-protein kinase TYK2 (P29597 whole entry): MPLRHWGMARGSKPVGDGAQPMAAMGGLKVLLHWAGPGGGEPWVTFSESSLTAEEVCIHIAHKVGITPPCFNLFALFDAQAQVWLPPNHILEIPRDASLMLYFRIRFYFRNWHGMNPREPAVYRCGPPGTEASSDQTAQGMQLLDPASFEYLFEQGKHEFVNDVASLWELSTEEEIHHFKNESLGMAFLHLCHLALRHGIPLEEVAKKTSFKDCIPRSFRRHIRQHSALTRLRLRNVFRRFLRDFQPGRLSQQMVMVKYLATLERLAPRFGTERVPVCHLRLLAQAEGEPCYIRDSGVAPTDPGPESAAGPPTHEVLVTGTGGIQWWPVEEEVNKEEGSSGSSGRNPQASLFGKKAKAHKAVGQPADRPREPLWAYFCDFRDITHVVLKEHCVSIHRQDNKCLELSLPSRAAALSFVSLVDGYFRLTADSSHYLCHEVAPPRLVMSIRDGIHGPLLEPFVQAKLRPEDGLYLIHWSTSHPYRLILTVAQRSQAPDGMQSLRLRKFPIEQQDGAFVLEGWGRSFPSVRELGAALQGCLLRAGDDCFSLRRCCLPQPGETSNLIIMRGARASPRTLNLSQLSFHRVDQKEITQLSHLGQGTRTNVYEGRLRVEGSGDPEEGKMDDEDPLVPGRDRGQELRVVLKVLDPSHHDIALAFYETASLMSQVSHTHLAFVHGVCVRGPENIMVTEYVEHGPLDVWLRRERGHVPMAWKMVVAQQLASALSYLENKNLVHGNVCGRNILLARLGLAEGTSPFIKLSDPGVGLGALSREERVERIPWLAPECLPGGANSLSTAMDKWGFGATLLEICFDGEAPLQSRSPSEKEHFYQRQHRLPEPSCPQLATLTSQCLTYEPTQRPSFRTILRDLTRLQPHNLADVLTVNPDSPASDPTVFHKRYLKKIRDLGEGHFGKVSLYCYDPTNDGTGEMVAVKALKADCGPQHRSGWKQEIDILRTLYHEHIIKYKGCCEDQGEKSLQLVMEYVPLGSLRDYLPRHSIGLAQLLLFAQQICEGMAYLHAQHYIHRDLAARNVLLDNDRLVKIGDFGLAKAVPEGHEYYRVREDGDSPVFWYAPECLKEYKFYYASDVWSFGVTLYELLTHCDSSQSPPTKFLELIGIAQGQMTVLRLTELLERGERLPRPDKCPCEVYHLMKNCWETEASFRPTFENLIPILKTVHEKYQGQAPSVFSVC
Chain of Vascular endothelial growth factor receptor 2 (Homo sapiens) (P35968 whole entry): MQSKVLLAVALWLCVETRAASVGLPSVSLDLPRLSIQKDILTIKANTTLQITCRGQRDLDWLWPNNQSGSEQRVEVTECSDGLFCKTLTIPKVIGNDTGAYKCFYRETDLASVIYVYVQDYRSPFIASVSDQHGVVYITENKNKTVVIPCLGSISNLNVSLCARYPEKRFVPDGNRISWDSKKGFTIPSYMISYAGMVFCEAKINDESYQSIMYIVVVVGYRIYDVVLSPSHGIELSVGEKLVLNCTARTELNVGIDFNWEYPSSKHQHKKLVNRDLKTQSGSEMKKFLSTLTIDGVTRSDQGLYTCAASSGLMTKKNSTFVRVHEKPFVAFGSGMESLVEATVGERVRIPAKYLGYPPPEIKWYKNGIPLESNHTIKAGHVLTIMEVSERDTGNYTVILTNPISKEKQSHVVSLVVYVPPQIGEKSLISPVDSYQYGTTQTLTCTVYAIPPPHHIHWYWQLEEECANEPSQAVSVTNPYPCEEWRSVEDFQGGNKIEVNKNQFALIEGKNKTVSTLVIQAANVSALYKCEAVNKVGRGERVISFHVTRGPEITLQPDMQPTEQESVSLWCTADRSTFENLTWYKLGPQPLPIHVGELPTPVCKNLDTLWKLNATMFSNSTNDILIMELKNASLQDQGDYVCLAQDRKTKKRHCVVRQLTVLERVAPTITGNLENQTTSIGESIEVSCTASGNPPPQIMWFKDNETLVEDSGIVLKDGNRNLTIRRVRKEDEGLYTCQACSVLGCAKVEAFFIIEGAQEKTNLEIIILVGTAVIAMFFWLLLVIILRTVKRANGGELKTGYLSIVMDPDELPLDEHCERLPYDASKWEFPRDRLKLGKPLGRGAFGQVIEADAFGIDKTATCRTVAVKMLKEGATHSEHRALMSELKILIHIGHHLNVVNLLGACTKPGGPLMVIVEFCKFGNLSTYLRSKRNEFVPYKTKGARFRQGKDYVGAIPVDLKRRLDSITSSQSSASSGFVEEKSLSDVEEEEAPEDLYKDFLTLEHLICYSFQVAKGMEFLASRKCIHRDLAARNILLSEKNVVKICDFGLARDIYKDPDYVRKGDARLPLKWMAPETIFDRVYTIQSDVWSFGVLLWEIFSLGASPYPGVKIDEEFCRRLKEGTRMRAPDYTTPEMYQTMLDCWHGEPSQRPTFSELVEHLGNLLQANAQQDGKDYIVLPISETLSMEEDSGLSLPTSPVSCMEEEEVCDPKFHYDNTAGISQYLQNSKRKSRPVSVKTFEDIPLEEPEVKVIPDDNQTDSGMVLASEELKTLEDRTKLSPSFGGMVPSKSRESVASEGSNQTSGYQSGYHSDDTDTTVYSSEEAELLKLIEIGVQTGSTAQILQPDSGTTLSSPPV
Chain of Aurora kinase A (Homo sapiens) (O14965 whole entry): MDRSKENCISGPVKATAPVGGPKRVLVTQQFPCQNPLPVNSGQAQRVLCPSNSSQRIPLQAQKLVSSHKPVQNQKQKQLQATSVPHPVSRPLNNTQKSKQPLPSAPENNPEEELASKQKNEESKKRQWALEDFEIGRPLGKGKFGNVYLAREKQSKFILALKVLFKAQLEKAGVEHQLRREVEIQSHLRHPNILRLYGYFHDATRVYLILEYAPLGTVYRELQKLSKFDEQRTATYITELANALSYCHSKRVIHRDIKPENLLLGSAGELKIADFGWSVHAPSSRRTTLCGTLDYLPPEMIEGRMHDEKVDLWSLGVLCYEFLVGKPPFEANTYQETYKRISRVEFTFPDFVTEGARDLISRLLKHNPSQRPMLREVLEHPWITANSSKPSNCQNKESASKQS
Chain of Alpha-2B adrenergic receptor (Homo sapiens) (P18089 whole entry): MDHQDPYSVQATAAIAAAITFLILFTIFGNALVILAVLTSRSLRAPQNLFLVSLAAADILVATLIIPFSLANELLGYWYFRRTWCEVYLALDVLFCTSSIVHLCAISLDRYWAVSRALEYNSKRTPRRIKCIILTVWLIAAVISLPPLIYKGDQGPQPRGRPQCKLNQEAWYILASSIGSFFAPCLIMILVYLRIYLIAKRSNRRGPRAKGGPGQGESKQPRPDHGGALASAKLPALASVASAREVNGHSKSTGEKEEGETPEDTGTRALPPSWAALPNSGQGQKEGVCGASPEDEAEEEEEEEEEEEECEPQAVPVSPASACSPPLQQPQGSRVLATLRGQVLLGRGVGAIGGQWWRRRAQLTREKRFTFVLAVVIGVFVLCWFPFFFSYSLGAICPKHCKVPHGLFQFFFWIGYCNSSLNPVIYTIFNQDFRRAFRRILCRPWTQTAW

CCc1cc(O)c(F)cc1-c1ccc2c(-c3nc4c([nH]3)CCN(C(=O)c3cnc(N5CCCCC5)cn3)C4)n[nH]c2c1
IC50 [1]: 29.7 nM | Stability (Liver): 101 µL/min | IC50 [2]: 23.1 nM | solubility thermodynamic [3]: 0.5 µM (≈ 0.283 µg/mL) | Stability [4]: Stable | Drug metabolism [5]: 129 µL/min | IC50 [6]: 5200 nM | logD [7]: 3.9 | CL free (Rattus norvegicus [8]): > 2880 L/h/kg | Vd [9]: 0.8 L/kg | half-life [10]: 2.1 h | CL (Canis familiaris [11]): 1.08 L/h/kg | CL free (Canis familiaris [12]): > 1080 L/h/kg | Vd [13]: 1 L/kg | half-life [14]: 2 h | bioavailability [15]: < 5% | ED50 (Mus musculus [16]): 3 µg | inhibition (Mus musculus [16]): Dose-dependent effect | inhibition (INH) (Mus musculus [17]): 100% | inhibition (Mus musculus [18]): inactive | inhibition [19]: > 50% | inhibition [20]: > 50% | inhibition [21]: > 50% | inhibition [22]: > 50% | Activity (Mus musculus [23]): Non-Toxic | Activity (Canis familiaris [24]): Non-Toxic | Activity (Rattus norvegicus [25]): Non-Toxic | Stability [26]: Stable | Stability [27]: Stable | Stability [28]: Stable | inhibition (Rattus norvegicus [29]): > 50% | fIC50 (JAK1/TYK2 (Homo sapiens)): 4.2 nM | fIC50 (JAK3/JAK1 (Homo sapiens)): 1.8 nM | fIC50 [30]: 5.2 nM
